Data published in ChEMBL document CHEMBL4382258, “Design and Optimization of Sulfone Pyrrolidine Sulfonamide Antagonists of Transient Receptor Potential Vanilloid-4 with in Vivo Activity in a Pulmonary Edema Model” (J Med Chem, 2018).

How the values were obtained:
[1] = Clearance adjusted for unbound fraction in Sprague-Dawley rat at 1 mg/kg, iv administered as 30 mins infusion by LC/MS/MS analysis; type: ADME, organism-based; conditions: in vivo, 0.5 h
Cytochrome P450 3A4 = Cytochrome P450 3A4 (Homo sapiens, UniProt P08684); test: Time dependent inhibition of CYP3A4 (unknown origin) up to 100 uM preincubated up to 15 mins followed by 7-benzyloxy-trifluoromethylcoumarin substrate and NADPH addition by fluorescence assay; type: ADME
Sequence of Cytochrome P450 3A4 (P08684 whole entry): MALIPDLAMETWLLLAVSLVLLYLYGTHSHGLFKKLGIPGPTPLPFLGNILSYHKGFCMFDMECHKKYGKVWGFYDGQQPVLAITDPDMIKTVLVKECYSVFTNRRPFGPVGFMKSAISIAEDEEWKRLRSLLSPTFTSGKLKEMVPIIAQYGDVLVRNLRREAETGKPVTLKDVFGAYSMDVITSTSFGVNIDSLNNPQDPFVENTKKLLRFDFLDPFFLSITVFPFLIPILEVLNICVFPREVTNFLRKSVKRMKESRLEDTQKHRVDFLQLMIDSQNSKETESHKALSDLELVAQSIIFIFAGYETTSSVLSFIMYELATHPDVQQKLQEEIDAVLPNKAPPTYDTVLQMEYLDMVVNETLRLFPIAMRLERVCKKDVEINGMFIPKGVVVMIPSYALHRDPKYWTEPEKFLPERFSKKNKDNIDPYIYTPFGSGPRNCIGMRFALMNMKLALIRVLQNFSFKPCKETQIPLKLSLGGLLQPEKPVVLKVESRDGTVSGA

[2] = Volume of distribution at steady state in Sprague-Dawley rat at 1 mg/kg, iv or 2 mg/kg, po by LC/MS/MS analysis; type: ADME, organism-based; conditions: in vivo, read-out: Vdss
[3] = MRT in Sprague-Dawley rat at 1 mg/kg, iv or 2 mg/kg, po by LC/MS/MS analysis; type: ADME, organism-based; conditions: in vivo
[4] = biological target: Transient receptor potential cation channel subfamily V member 1 (Homo sapiens, UniProt Q8NER1); test: Antagonist activity at TRPV1 (unknown origin)
Sequence of Transient receptor potential cation channel subfamily V member 1 (Q8NER1 whole entry): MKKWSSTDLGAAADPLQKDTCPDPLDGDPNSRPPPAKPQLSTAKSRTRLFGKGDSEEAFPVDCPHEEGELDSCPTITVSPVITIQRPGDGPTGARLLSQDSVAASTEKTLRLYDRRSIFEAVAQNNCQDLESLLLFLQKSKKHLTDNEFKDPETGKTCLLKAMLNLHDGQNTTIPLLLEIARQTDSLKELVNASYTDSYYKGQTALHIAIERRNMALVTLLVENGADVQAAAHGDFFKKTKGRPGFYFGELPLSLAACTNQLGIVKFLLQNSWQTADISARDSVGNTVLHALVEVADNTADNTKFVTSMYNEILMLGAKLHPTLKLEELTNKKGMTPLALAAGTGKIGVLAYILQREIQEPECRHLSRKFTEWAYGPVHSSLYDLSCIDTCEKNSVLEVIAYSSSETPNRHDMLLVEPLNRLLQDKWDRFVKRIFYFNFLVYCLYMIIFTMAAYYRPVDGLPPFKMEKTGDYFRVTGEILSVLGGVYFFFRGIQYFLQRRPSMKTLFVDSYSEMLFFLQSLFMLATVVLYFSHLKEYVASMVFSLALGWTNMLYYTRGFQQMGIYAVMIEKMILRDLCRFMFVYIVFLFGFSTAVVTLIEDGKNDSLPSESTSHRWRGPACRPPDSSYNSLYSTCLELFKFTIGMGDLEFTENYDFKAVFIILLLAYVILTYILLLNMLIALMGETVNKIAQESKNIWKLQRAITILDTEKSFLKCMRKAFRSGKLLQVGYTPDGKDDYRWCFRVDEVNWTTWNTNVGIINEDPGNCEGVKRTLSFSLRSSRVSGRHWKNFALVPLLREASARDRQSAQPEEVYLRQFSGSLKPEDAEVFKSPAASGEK

[5] = biological target: Transient receptor potential cation channel subfamily M member 8 (Homo sapiens, UniProt Q7Z2W7); test: Antagonist activity at TRPM8 (unknown origin)
Sequence of Transient receptor potential cation channel subfamily M member 8 (Q7Z2W7 whole entry): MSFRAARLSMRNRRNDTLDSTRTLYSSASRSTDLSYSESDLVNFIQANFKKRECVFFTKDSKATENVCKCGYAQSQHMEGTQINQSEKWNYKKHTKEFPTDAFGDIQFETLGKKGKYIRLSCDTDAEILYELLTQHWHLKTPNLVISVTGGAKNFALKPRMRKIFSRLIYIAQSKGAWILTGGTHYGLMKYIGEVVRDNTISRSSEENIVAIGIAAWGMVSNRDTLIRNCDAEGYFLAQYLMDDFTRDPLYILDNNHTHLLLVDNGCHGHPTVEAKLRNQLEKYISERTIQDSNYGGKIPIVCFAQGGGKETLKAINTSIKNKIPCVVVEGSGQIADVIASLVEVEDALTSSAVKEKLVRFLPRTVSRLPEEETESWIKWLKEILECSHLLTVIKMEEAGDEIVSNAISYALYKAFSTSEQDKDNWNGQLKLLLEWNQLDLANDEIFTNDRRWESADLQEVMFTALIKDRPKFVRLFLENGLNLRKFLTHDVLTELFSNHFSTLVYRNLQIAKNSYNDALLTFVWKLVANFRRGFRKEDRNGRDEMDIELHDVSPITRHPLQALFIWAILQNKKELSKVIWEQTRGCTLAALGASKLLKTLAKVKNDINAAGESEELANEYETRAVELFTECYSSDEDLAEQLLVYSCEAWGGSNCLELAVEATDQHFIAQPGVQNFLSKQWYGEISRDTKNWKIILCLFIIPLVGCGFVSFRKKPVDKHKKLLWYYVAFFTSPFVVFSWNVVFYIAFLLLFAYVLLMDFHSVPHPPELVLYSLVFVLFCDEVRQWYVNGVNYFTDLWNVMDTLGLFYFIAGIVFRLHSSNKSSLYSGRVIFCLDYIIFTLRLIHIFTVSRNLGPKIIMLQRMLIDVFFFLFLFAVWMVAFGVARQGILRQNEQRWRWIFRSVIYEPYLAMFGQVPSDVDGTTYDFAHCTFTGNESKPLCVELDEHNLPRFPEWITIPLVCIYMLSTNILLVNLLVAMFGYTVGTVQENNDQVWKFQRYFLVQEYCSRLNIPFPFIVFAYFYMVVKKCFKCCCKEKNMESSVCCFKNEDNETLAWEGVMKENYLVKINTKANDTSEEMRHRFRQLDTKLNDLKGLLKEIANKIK

TRPC3/TRPC6 = biological target: T1, TRPC3/TRPC6 (Homo sapiens, UniProt Q13507+Q9Y210); test: Antagonist activity at TRPC3/TRPC6 (unknown origin); type: protein-complex assay
T1 sequence (Q9Y210 whole entry): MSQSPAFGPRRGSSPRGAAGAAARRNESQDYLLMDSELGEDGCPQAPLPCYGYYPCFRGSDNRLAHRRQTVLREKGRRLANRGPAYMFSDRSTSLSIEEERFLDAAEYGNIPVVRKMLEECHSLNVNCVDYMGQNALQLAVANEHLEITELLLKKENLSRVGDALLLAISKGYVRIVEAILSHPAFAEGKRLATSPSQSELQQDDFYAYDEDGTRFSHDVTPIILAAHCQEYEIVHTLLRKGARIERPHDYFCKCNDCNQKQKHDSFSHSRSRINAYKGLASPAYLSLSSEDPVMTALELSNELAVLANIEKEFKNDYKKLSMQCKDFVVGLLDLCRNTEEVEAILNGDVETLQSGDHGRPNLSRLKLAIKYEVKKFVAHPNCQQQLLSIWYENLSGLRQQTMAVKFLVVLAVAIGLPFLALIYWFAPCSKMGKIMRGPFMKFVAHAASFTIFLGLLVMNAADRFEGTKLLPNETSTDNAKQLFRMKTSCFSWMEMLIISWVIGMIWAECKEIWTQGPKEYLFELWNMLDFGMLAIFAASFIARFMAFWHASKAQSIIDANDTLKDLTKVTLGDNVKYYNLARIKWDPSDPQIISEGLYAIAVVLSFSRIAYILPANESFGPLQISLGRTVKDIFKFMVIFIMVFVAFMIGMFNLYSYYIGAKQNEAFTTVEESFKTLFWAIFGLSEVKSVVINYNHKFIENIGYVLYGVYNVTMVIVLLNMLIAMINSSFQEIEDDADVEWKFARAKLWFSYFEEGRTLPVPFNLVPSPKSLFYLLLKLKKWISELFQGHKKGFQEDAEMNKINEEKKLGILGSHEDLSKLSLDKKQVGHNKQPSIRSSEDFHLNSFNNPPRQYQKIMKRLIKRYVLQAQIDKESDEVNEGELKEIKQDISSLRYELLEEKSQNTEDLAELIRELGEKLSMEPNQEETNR
T1 sequence (Q13507 whole entry): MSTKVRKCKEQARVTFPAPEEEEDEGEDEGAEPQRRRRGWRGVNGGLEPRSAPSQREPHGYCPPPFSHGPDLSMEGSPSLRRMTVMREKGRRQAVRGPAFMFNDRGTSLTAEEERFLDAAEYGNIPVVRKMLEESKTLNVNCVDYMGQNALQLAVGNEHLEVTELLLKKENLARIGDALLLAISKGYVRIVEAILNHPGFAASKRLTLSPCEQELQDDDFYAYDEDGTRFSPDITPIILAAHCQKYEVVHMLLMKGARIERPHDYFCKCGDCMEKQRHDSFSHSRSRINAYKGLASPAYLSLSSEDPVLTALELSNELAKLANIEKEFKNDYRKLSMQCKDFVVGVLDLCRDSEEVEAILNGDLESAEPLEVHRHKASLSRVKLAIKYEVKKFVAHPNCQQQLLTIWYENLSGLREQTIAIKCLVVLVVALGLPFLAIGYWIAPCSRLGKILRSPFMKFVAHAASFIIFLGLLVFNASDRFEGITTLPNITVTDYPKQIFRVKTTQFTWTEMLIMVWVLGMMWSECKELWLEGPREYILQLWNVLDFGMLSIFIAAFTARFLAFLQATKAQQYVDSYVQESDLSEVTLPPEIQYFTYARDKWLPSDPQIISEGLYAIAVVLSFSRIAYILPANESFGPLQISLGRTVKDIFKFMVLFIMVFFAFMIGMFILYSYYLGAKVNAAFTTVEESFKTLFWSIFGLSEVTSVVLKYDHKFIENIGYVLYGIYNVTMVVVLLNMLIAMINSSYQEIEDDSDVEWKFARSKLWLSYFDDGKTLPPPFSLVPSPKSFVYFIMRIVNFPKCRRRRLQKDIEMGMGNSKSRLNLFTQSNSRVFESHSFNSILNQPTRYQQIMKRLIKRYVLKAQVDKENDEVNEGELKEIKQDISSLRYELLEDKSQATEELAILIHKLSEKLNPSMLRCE

Rattus norvegicus = test: Reversal of heart failure-induced pulmonary edema in Sprague-Dawley rat assessed as inhibition of GSK1016790A-induced increase in lung wet weight to body weight ratio at 0.02 to 0.21 ug/kg, iv bolus loading dose followed by 0.3 to 2.3 ug/kg/min, iv continuous infusion dose for 60 mins prior to agonist administration; type: functional, organism-based
How it was run: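 Rats given vehicle or antagonist by i.v. infusion, then agonist GSK1016790A i.v. at 10 µg/kg/min for 10 min (100 µg/kg total). Edema scored as wet lung weight/body weight ratio against naïve animals; inhibition computed from the agonist response; mean ± SEM.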

[6] = AUC (0 to t) in rat at 2.4 mg/kg, po; type: ADME, organism-based; conditions: in vivo
[7] = AUC (0 to t) in dog at 0.9 mg/kg, po; type: ADME, organism-based, Canis lupus familiaris; conditions: in vivo
[8] = AUC (0 to t) in dog at 30 mg/kg, po; type: ADME, organism-based, Canis lupus familiaris; conditions: in vivo
[9] = Dose normalized AUC (0 to t) in rat at 2.4 mg/kg, po; type: ADME, organism-based; conditions: in vivo
[10] = biological target: Transient receptor potential cation channel subfamily V member 4 (Homo sapiens, UniProt Q9HBA0); test: Antagonist activity at human TRPV4 expressed in BHK/AC9 cells assessed as inhibition of GSK634775-induced […] pre-incubated for 10 mins followed by agonist addition by Fluo-4-AM dye-based FLIPR assay; type: cell-based
Sequence of Transient receptor potential cation channel subfamily V member 4 (Q9HBA0 whole entry, the tested form may be a part): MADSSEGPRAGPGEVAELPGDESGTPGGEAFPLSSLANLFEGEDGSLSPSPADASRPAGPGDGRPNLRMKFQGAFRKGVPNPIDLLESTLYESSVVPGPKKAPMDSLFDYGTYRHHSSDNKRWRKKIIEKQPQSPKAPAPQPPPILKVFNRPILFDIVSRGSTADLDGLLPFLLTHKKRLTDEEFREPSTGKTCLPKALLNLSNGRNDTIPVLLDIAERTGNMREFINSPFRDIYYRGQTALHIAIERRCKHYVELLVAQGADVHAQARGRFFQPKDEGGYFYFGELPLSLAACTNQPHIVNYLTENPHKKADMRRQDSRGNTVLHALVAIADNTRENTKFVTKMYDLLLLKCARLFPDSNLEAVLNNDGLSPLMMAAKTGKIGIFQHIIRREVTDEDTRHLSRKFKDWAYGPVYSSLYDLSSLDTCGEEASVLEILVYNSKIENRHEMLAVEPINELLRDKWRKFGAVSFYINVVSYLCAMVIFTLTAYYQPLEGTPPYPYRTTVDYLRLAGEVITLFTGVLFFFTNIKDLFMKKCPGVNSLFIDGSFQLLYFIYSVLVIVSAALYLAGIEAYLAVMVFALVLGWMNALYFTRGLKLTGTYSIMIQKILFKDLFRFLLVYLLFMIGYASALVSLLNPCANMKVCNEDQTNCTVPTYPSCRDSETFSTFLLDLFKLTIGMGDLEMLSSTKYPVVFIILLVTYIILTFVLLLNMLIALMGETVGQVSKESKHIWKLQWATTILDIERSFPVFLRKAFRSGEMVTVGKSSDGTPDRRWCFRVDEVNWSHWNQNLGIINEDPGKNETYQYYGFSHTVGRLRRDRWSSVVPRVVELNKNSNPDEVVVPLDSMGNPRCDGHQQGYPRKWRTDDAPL

[11] = Plasma concentration in Sprague-Dawley rat heart failure-induced pulmonary edema model at 0.02 ug/kg, iv bolus loading dose followed by 0.3 ug/kg/min, iv continuous infusion dose for 60 mins; type: ADME, organism-based; conditions: 2e-05 mg/kg
[12] = Plasma concentration in Sprague-Dawley rat heart failure-induced pulmonary edema model at 0.21 ug/kg, iv bolus loading dose followed by 2.3 ug/kg/min, iv continuous infusion dose for 60 mins; type: ADME, organism-based

SMILES: N#Cc1ccc(S(=O)(=O)N2C[C@H](S(=O)(=O)c3ccc(Cl)cc3)[C@](O)(CO)C2)c(Cl)c1
- CL free [1]: 12 mL/min/kg
- TDI (Cytochrome P450 3A4): Not Active
- Vd [2]: 4.5 L/kg
- MRT [3]: 1.6 h
- IC50 [4]: > 30000 nM
- IC50 [5]: > 30000 nM
- IC50 (TRPC3/TRPC6): > 30000 nM
- fIC50 (Rattus norvegicus): 0.3 nM
- IC50 (Rattus norvegicus; Rattus norvegicus, Sprague-Dawley): 33 nM
- AUC(0-t) [6]: 1100 ng·h/mL
- AUC(0-t) [7]: 2500 ng·h/mL
- AUC(0-t) [8]: 90000 ng·h/mL
- AUCt/dose [9]: 0.5 kg·h/L
- IC50 [10]: 3.2 nM
- concentration at 1 h [11]: 14 nM
- concentration at 1 h [12]: 152 nM
